Reference: ChEMBL document CHEMBL1133968, “Glutamyl-gamma-boronate inhibitors of bacterial Glu-tRNA(Gln) amidotransferase” (Bioorg Med Chem Lett, 2001)
In brackets after ≈: the same amount, converted by molar mass.

How the values were obtained:
[1] = target: T1, Aspartyl/glutamyl-tRNA(Asn/Gln) amidotransferase subunit A (Streptococcus pyogenes serotype M1, UniProt Q99YC0); experiment: In vitro inhibitory concentration against transferase activity of bacterial Glu-tRNA-Gln […] (Glu-AdT)
Summary of the method: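 S. pyogenes Glu-AdT, Gln-dependent transferase reaction. Substrates were Glu-tRNAGln at >10×Km, ATP at 2×Km and Gln at 0.5×Km. Inhibitor titrated over […]. Enzyme pre-incubated 15 min with inhibitor, Glu-tRNAGln and ATP, then started with Gln. Buffer was 50 mM HEPES, 25 mM MgCl₂, 15 mM KCl, 1% DMSO, pH 7. IC50 determined in duplicate.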

Escherichia coli [2] = experiment: Minimum inhibitory concentration against Escherichia coli strain tolC; format: functional
Streptococcus pneumoniae = experiment: Tested for minimal growth inhibitory concentration against Streptococcus pneumoniae ATCC 49619; format: functional
Staphylococcus aureus [3] = experiment: Tested for minimal growth inhibitory concentration against Staphylococcus aureus ATCC 29213; format: functional
Streptococcus pyogenes = experiment: Tested for minimal growth inhibitory concentration against Streptococcus pyogenes ATCC 13709; format: functional
[4] = target: T1, Aspartyl/glutamyl-tRNA(Asn/Gln) amidotransferase subunit A; experiment: In vitro inhibitory concentration against Glutaminase activity of bacterial Glu-tRNA-Gln […] (Glu-AdT)
Summary of the method: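 S. pyogenes Glu-AdT, glutaminase-only reaction with no ATP or tRNA. Gln at 2×Km. Inhibitor titrated over […]. Enzyme pre-incubated 15 min with inhibitor, then started with Gln. Reaction buffer was 50 mM HEPES, 25 mM MgCl₂, 15 mM KCl, 1% DMSO, pH 7. IC50 determined in duplicate.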

Helicobacter pylori = experiment: Tested for minimal growth inhibitory concentration against Helicobacter pylori ATCC 43629; format: functional
Summary of the method: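 Broth dilution in Brain–Heart Infusion broth with 0.25% yeast extract and 10% horse serum. Inoculum was 6×10⁵ CFU per well, incubated 72 h at 37 °C under 10% CO₂. Highest concentration tested was 64. NCCLS-recommended control antibiotics tracked strain performance.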

[5] = Tested for mammalian cellular toxicity expressed as IC50; format: functional
Escherichia coli [6] = experiment: Minimum inhibitory concentration against Escherichia coli strain SM101; format: functional
Enterococcus faecalis = experiment: Tested for minimal growth inhibitory concentration against […] ATCC 29212; format: functional
[7] = tested on: Staphylococcus epidermidis; experiment: Tested for minimal growth inhibitory concentration against Staphylococcus epidermidis ATCC 51625; format: functional
Staphylococcus aureus [8] = experiment: Tested for minimal growth inhibitory concentration against Staphylococcus aureus ATCC 4330; format: functional
Staphylococcus carnosus = experiment: Tested for minimal growth inhibitory concentration against Staphylococcus carnosus ATCC 51365; format: functional
[9] = tested on: Staphylococcus epidermidis; experiment: Tested for minimal growth inhibitory concentration against Staphylococcus epidermidis ATCC 12228; format: functional
Staphylococcus aureus [10] = experiment: Tested for minimal growth inhibitory concentration against Staphylococcus aureus ATCC 25923; format: functional

T1 sequence (Q99YC0 whole entry, looked up): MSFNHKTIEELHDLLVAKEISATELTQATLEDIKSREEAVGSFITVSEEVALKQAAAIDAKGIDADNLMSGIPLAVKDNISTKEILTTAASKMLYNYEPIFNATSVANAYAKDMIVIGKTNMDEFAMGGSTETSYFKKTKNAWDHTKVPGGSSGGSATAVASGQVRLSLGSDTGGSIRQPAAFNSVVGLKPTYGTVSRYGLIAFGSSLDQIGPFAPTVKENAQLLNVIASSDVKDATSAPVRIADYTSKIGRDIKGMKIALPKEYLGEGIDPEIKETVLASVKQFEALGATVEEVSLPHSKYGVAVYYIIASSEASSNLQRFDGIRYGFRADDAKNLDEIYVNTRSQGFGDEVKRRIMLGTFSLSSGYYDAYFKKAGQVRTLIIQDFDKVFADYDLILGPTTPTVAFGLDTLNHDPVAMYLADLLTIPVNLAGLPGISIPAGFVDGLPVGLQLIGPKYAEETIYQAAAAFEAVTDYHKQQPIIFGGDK

Compound CNC(=O)[C@@H](N)CCB1O[C@@]2(C)CCC3C[C@@]2(O1)C3(C)C has an IC50 [1] of 35 µM, an MIC (Escherichia coli [2]) of 64 µg/mL (≈ 218 µM) and an MIC (Streptococcus pneumoniae) of 32 µg/mL (≈ 109 µM). The MIC (Staphylococcus aureus [3]) was > 64 µg/mL, the MIC (Streptococcus pyogenes) was 32 µg/mL (≈ 109 µM) and the IC50 [4] was > 80 µM. For the same compound, the MIC (Helicobacter pylori) was > 64 µg/mL, the IC50 [5] was > 100 µM and the MIC (Escherichia coli [6]) was 64 µg/mL (≈ 218 µM). The MIC (Enterococcus faecalis) was > 64 µg/mL.
For CC1(C)C2CC[C@]3(C)OB(CC[C@H](NC(=O)OCc4ccccc4)C(=O)O)O[C@]13C2, the MIC (Escherichia coli [2]) was > 64 µg/mL, the MIC (Staphylococcus aureus [3]) was > 64 µg/mL and the MIC (Streptococcus pyogenes) was > 64 µg/mL. For the same compound, the IC50 [4] was > 80 µM, the MIC (Helicobacter pylori) was > 64 µg/mL and the IC50 [5] was > 100 µM. For the same compound, the MIC (Escherichia coli [6]) was > 64 µg/mL and the MIC (Enterococcus faecalis) was > 64 µg/mL.
For CC(C)(C)OC(=O)[C@@H](N)CCB1O[C@@]2(C)CCC3C[C@@]2(O1)C3(C)C, the MIC (Escherichia coli [2]) was 8 µg/mL (≈ 23.7 µM), the MIC (Staphylococcus aureus [3]) was > 64 µg/mL and the MIC (Streptococcus pyogenes) was > 64 µg/mL. The IC50 [4] was > 80 µM, the MIC (Helicobacter pylori) was > 64 µg/mL and the IC50 [5] was > 100 µM. For the same compound, the MIC (Escherichia coli [6]) was 8 µg/mL (≈ 23.7 µM) and the MIC (Enterococcus faecalis) was > 64 µg/mL.
Work on CC1(C)C2CC[C@]3(C)OB(CC[C@H](N)C(=O)NS(=O)(=O)c4ccccc4)O[C@]13C2 yielded an IC50 [1] of 20 µM and an IC50 [4] of 40 µM.
For CC(=O)N[C@@H](CCB1O[C@@]2(C)CCC3C[C@@]2(O1)C3(C)C)C(=O)O, the IC50 [1] was > 20 µM and the IC50 [4] was > 80 µM.
In the case of COC(=O)[C@@H](N)CCCB1O[C@@]2(C)CCC3C[C@@]2(O1)C3(C)C, the IC50 [1] is reported as > 20 µM and the IC50 [4] is reported as > 80 µM.
For N[C@@H](CCB(O)O)C(=O)O, the MIC [7] was > 64 µg/mL, the IC50 [1] was 0.1 µM and the MIC (Staphylococcus aureus [8]) was > 64 µg/mL. For the same compound, the MIC (Escherichia coli [2]) was > 64 µg/mL, the MIC (Staphylococcus carnosus) was > 64 µg/mL and the MIC (Streptococcus pneumoniae) was 3 µg/mL (≈ 20.4 µM). For the same compound, the MIC (Staphylococcus aureus [3]) was > 64 µg/mL, the MIC (Streptococcus pyogenes) was 8 µg/mL (≈ 54.4 µM) and the IC50 [4] was 1.6 µM. For the same compound, the MIC (Helicobacter pylori) was 32 µg/mL (≈ 218 µM), the IC50 [5] was > 100 µM and the MIC [9] was > 64 µg/mL. For the same compound, the MIC (Staphylococcus aureus [10]) was > 64 µg/mL, the MIC (Escherichia coli [6]) was > 64 µg/mL and the MIC (Enterococcus faecalis) was 8 µg/mL (≈ 54.4 µM).
In the case of CC1(C)C2CC[C@]3(C)OB(CC[C@H](N)C(=O)NS(=O)(=O)c4ccc(N)cc4)O[C@]13C2, the IC50 [1] is reported as 10 µM and the IC50 [4] is reported as > 80 µM.
Compound CC1(C)C2CC[C@]3(C)OB(CCC(N)CC(=O)O)O[C@]13C2 (some centres undefined) has an IC50 [1] of 6.5 µM.
With CNC(=O)CNC(=O)[C@@H](N)CCB1O[C@@]2(C)CCC3C[C@@]2(O1)C3(C)C the MIC [7] was > 64 µg/mL, the IC50 [1] was 20 µM and the MIC (Staphylococcus aureus [8]) was > 64 µg/mL. The MIC (Staphylococcus carnosus) was > 64 µg/mL, the MIC (Streptococcus pneumoniae) was 16 µg/mL (≈ 45.6 µM) and the MIC (Staphylococcus aureus [3]) was > 64 µg/mL. For the same compound, the MIC (Streptococcus pyogenes) was 8 µg/mL (≈ 22.8 µM), the IC50 [4] was 40 µM and the MIC (Helicobacter pylori) was 16 µg/mL (≈ 45.6 µM). For the same compound, the MIC [9] was > 64 µg/mL, the MIC (Staphylococcus aureus [10]) was > 64 µg/mL and the MIC (Enterococcus faecalis) was 16 µg/mL (≈ 45.6 µM).
With CC1(C)C2CC[C@]3(C)OB(CC[C@H](NC(=O)CN)C(=O)O)O[C@]13C2 the IC50 [1] was > 20 µM, the MIC (Escherichia coli [2]) was > 64 µg/mL and the MIC (Streptococcus pneumoniae) was > 64 µg/mL. The MIC (Staphylococcus aureus [3]) was > 64 µg/mL, the MIC (Streptococcus pyogenes) was > 64 µg/mL and the IC50 [4] was > 80 µM. The MIC (Escherichia coli [6]) was > 64 µg/mL and the MIC (Enterococcus faecalis) was 8 µg/mL (≈ 23.7 µM).
With CC1(C)C2CC[C@]3(C)OB(CCC[C@H](N)C(=O)O)O[C@]13C2 the IC50 [1] was > 20 µM and the IC50 [4] was > 80 µM.
With CC1(C)C2CC[C@]3(C)OB(CCC[C@H](NC(=O)OCc4ccccc4)C(=O)O)O[C@]13C2 the IC50 [1] was > 20 µM and the IC50 [4] was > 80 µM.
In the case of COC(=O)[C@@H](N)CCB1O[C@@]2(C)CCC3C[C@@]2(O1)C3(C)C, the MIC [7] is reported as > 64 µg/mL, the IC50 [1] is reported as 0.07 µM and the MIC (Staphylococcus aureus [8]) is reported as > 64 µg/mL. The MIC (Escherichia coli [2]) was > 64 µg/mL, the MIC (Staphylococcus carnosus) was > 64 µg/mL and the MIC (Streptococcus pneumoniae) was 2 µg/mL (≈ 6.78 µM). The MIC (Staphylococcus aureus [3]) was > 64 µg/mL, the MIC (Streptococcus pyogenes) was 8 µg/mL (≈ 27.1 µM) and the IC50 [4] was 1.5 µM. The MIC (Helicobacter pylori) was 64 µg/mL (≈ 217 µM), the IC50 [5] was > 100 µM and the MIC [9] was > 64 µg/mL. For the same compound, the MIC (Staphylococcus aureus [10]) was > 64 µg/mL, the MIC (Escherichia coli [6]) was > 64 µg/mL and the MIC (Enterococcus faecalis) was 4 µg/mL (≈ 13.6 µM).
With CC1(C)C2CC[C@]3(C)OB(CCCN)O[C@]13C2 the IC50 [1] was > 20 µM, the MIC (Escherichia coli [2]) was > 64 µg/mL and the MIC (Staphylococcus aureus [3]) was > 64 µg/mL. The IC50 [4] was > 80 µM, the MIC (Helicobacter pylori) was > 64 µg/mL and the IC50 [5] was > 100 µM. For the same compound, the MIC (Escherichia coli [6]) was > 64 µg/mL and the MIC (Enterococcus faecalis) was > 64 µg/mL.
For CC(C)(C)OC(=O)NCCCB1O[C@@]2(C)CCC3C[C@@]2(O1)C3(C)C, the IC50 [1] was > 20 µM, the MIC (Escherichia coli [2]) was 8 µg/mL (≈ 23.7 µM) and the MIC (Staphylococcus aureus [3]) was > 64 µg/mL. The MIC (Streptococcus pyogenes) was > 64 µg/mL, the IC50 [4] was > 80 µM and the MIC (Helicobacter pylori) was > 64 µg/mL. The MIC (Escherichia coli [6]) was 8 µg/mL (≈ 23.7 µM) and the MIC (Enterococcus faecalis) was > 64 µg/mL.
In the case of CN[C@@H](CCB1O[C@@]2(C)CCC3C[C@@]2(O1)C3(C)C)C(=O)O, the IC50 [1] is reported as 1.1 µM.
With COC(=O)[C@H](CCB1O[C@@]2(C)CCC3C[C@@]2(O1)C3(C)C)NC(=O)OCc1ccccc1 the IC50 [1] was > 20 µM, the MIC (Escherichia coli [2]) was > 64 µg/mL and the MIC (Staphylococcus aureus [3]) was > 64 µg/mL. For the same compound, the MIC (Streptococcus pyogenes) was 64 µg/mL (≈ 149 µM), the IC50 [4] was > 80 µM and the MIC (Helicobacter pylori) was 32 µg/mL (≈ 74.5 µM). For the same compound, the IC50 [5] was > 100 µM, the MIC (Escherichia coli [6]) was > 64 µg/mL and the MIC (Enterococcus faecalis) was > 64 µg/mL.
In the case of COC(=O)[C@@H](N)CCB(O)O, the MIC [7] is reported as > 64 µg/mL, the IC50 [1] is reported as 0.05 µM and the MIC (Staphylococcus aureus [8]) is reported as > 64 µg/mL. The MIC (Escherichia coli [2]) was > 64 µg/mL, the MIC (Staphylococcus carnosus) was > 64 µg/mL and the MIC (Streptococcus pneumoniae) was 2 µg/mL (≈ 12.4 µM). For the same compound, the MIC (Staphylococcus aureus [3]) was > 64 µg/mL, the MIC (Streptococcus pyogenes) was 6 µg/mL (≈ 37.3 µM) and the IC50 [4] was 1.3 µM. The MIC (Helicobacter pylori) was 32 µg/mL (≈ 199 µM), the IC50 [5] was > 100 µM and the MIC [9] was > 64 µg/mL. For the same compound, the MIC (Staphylococcus aureus [10]) was > 64 µg/mL, the MIC (Escherichia coli [6]) was > 64 µg/mL and the MIC (Enterococcus faecalis) was 3 µg/mL (≈ 18.6 µM).
CC1(C)C2CC[C@]3(C)OB(CC[C@H](N)C(=O)NS(=O)(=O)C(F)(F)F)O[C@]13C2 gave an IC50 [1] of 4.7 µM and an IC50 [4] of 55 µM.
With COC(=O)[C@H](CCCB1O[C@@]2(C)CCC3C[C@@]2(O1)C3(C)C)NC(=O)OCc1ccccc1 the IC50 [1] was > 20 µM and the IC50 [4] was > 80 µM.
